The source of these data is ChEMBL document CHEMBL3865824, “New (E)-1-alkyl-1H-benzo[d]imidazol-2-yl)methylene)indolin-2-ones: Synthesis, in vitro cytotoxicity evaluation and apoptosis inducing studies” (Eur J Med Chem, 2016).

Calls of active or inactive are those of the source. No cut-off for these calls is given here.

A short description of data set [1]: Cell cycle arrest in human MDA-MB-231 cells assessed as accumulation at G2/M phase at 4 uM after 24 hrs by propidium iodide staining based FACS analysis (reference value: 26 %). It is filed as functional. In short, it runs like this: (§1)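 MDA-MB-231 at 1×10^6 cells/well treated with 1, 2 or 4 µM for 24 h, with a DMSO control. Cells harvested by trypsin, washed with PBS and fixed in 70% ethanol for 30 min at 4 °C. Stained 15 min at room temperature in the dark with PI buffer containing Triton X and DNase-free RNase A. Analysed by flow cytometry; G0/G1, S and G2/M fractions quantified.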
On the technique in general: In flow cytometry, cells or beads pass a laser one at a time.

Data set [2] deals with MDA-MB-231. Briefly: Induction of apoptosis in human MDA-MB-231 cells assessed as destructive fragmentation of chromatin at 4 uM after 24 hrs by AO/EB-dual staining based fluorescent microscopic analysis. It counts as functional, cell-based. An outline of the steps:
(§2)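 MDA-MB-231 plated at 1×10^6 cells/mL and treated at 1, 2 or 4 µM, with a DMSO control. Incubation time is given as 48 h in the methods and 24 h in the figure legend. AO and EB added at 10 µg/mL each. Cells viewed within 10 min by fluorescence microscopy (excitation 488 nm, emission 550 nm) at 200×.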

A short description of data set [3]: Selectivity ratio of IC50 for human MCF10A cells to IC50 for human A549 cells. It is filed as ADME, cell-based. The following applies: MCF10A cells versus A549 cells, read-out: Ratio IC50.
For data set [4], the system named is MDA-MB-231. Briefly: Induction of apoptosis in human MDA-MB-231 cells assessed as late apoptotic cells after 24 hrs by Annexin V-FITC/propidium iodide-staining based FACS analysis. It is filed as functional, cell-based.
For data set [5], the system named is MDA-MB-231. Briefly: Induction of apoptosis in human MDA-MB-231 cells assessed as viable cells at 2 uM after 24 hrs by Annexin V-FITC/propidium iodide-staining based FACS analysis (reference value: 89.5 %). It counts as functional. The following applies: MDA-MB-231, 24 h, read-out: Activity.
The nature of data set [6]: Cell cycle arrest in human MDA-MB-231 cells assessed as after 24 hrs by propidium iodide staining based FACS analysis.
Data set [7] can be described thus: Cytotoxicity against human DU145 cells assessed as reduction in cell viability after 48 hrs by MTT assay. The conditions noted are these: DU-145, 48 h. It is filed as functional, cell-based. In short, it runs like this:
(§3)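 Cells grown in DMEM or MEM with 10% FBS at 37 °C, 5% CO2. Seeded at 1×10^4 cells/well, incubated 48 h, then exposed to compound for 48 h with vehicle control. MTT (5 mg/mL stock) added for 4 h; formazan dissolved in DMSO, absorbance read at 570 nm. Preliminary screen at 50 µM. Compounds giving >50% inhibition were tested for dose-response curves; IC50 derived by linear regression of % inhibition versus concentration. Mean of three independent experiments in triplicate.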

In data set [8] the test system is MDA-MB-231. Briefly: Induction of apoptosis in human MDA-MB-231 cells assessed as loss of mitochondrial membrane potential at 4 uM after 24 hrs by rhodamine-123 -based spectrofluorometric analysis relative to control. It is filed as functional. In short, it runs like this: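 MDA-MB-231 cells were plated at 5×10^5 cells/mL in 6-well plates, left to adhere overnight, then treated 24 h at 1, 2 and 4 μM. Cells were trypsinized, washed in PBS and loaded with rhodamine-123 (10 μg/mL) in PBS for 30 min at room temperature. After two PBS washes, fluorescence was read by spectrofluorometer (ex 480/em 530 nm). Loss is expressed against control; three independent experiments in triplicate.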

Data set [9] concerns MDA-MB-231. Briefly: Induction of apoptosis in human MDA-MB-231 cells assessed as early apoptotic cells at 4 uM after 24 hrs by Annexin V-FITC/propidium iodide-staining based FACS analysis (reference value: 4.1 %). It counts as functional.
In data set [10] the test system is MDA-MB-231. Briefly: Induction of apoptosis in human MDA-MB-231 cells assessed as cell shrinkage at 1 to 4 uM after 24 hrs by phase contrast microscopic analysis. It counts as functional, cell-based. An outline of the steps: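 MDA-MB-231 treated at 1, 2 or 4 µM for 24 h. Morphology examined and photographed by phase contrast microscopy against untreated control cells.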

The nature of data set [11]: Cytotoxicity against human MDA-MB-231 cells assessed as growth inhibition at 50 uM after 48 hrs by MTT assay relative to control. It is filed as functional. The following applies: MDA-MB-231, 48 h, read-out: GI. An outline of the steps:
as §3
A general note: Tetrazolium dyes change colour on reduction, which living cells bring about.

The test system of data set [12] is MDA-MB-231. Briefly: Inhibition of F-actin polymerization in human MDA-MB-231 cells assessed as decrease in protein extension at 1 to 4 uM after 12 hrs by rhodamine-phalloidin/hoechst […]-dual staining based confocal microscopic analysis. It is filed as cell-based. In short, it runs like this:
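MDA-MB-231 cells (1×10^6/well) were grown on coverslips for 24 h, then exposed 12 h to 1, 2 and 4 μM. After a PBS wash and fixation in 4% paraformaldehyde, F-actin was stained with rhodamine-phalloidin and nuclei with Hoechst […]. Slides were mounted in anti-fade reagent and imaged by confocal microscopy (20× objective).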

Data set [13] relates to MDA-MB-231. Briefly: Induction of apoptosis in human MDA-MB-231 cells assessed as formation of condensed chromatin at 1 uM after 24 hrs by AO/EB-dual staining based fluorescent microscopic analysis. It counts as functional, cell-based. An outline of the steps:
as §2

Data set [14] deals with MDA-MB-231. Briefly: Induction of apoptosis in human MDA-MB-231 cells assessed as loss of mitochondrial membrane potential after 24 hrs by rhodamine-123 -based spectrofluorometric analysis. It is filed as functional, cell-based. An outline of the steps:
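MDA-MB-231 seeded at 5×10^5 cells/mL and allowed to adhere overnight, then treated at 1, 2 or 4 µM for 24 h. Cells collected by trypsin, washed, and stained with rhodamine-123 (10 µg/mL) in PBS for 30 min at room temperature. Cells washed twice and fluorescence read at excitation 480 nm, emission 530 nm. Mean ± SD of three independent experiments in triplicate.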

The test system of data set [15] is MDA-MB-231. Briefly: Induction of apoptosis in human MDA-MB-231 cells assessed as formation of horse-shoe shaped nuclei at 1 to 4 uM after 24 hrs by DAPI dye-based fluorescent microscopic analysis. It is filed as functional, cell-based. In short, it runs like this:
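MDA-MB-231 grown at 1×10^6 cells/well in 6-well plates and treated at 1.0, 2.0 or 4.0 µM for 24 h, with untreated controls. Cells washed twice with PBS, fixed in 4% paraformaldehyde and stained with 10 µg/mL DAPI. Nuclei examined by fluorescence microscopy (excitation 359 nm, emission 461 nm) at 200×.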

The test system of data set [16] is MDA-MB-231. Briefly: Induction of apoptosis in human MDA-MB-231 cells assessed as necrotic cells at 1 uM after 24 hrs by Annexin V-FITC/propidium iodide-staining based FACS analysis (reference value: 2.8 %). It counts as functional.
Data set [17] is described as follows: Cell cycle arrest in human MDA-MB-231 cells assessed as accumulation at G2/M phase at 2 uM after 24 hrs by propidium iodide staining based FACS analysis (reference value: 26 %). It counts as functional. An outline of the steps: as §1
Data set [18] in a line: Cytotoxicity against human BT549 cells assessed as growth inhibition at 50 uM after 48 hrs by MTT assay relative to control. It is filed as functional. The following applies: BT-549, 48 h, read-out: GI. An outline of the steps: as §3
The nature of data set [19]: Cytotoxicity against human A549 cells assessed as reduction in cell viability after 48 hrs by MTT assay. The conditions noted are these: A549, 48 h. It is filed as functional, cell-based. An outline of the steps: as §3

Consider `CC(C)n1c(/C=C2/C(=O)Nc3ccc(Br)cc32)nc2ccccc21`, for which the Activity in data set [1] is 14.8%; in [4], “Dose-dependent effect”; in data set [6], “Dose-dependent effect”; in [8], 38.5%; in [9] it was 23.4%; in data set [14] it was “Dose-dependent effect”. The Activity in data set [16] was determined as 3.4%; in data set [17], 18.9%. Besides, the outcome in [2], in [10], in data set [13] and in data set [15] was Active. For the same compound, the selectivity ratio in data set [3] came to 6.5. In addition, the viability at 2 µM in data set [5] was found to be 73.6%. For the same compound, the IC50 – broadly, the concentration that inhibits the measured activity by half – was 7.5 µM in data set [7] and 8.63 µM in data set [19]. Moreover, the inhibition of growth at 50 µM in [11] and in data set [18] was > 50% in each case. The inhibition entry in [12] was “Active”.
